Data: paper PMC6028884 (Clinical Pharmacokinetics, 2017)
“Also recorded” adds a separate entry of the source. Values belong to the compound of their own block, whether it stands above or below them.

Assays:
[1] = Population pharmacokinetic analysis; type: in vivo, human
[2] = type: in vivo, human
Summary of the method: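 Used a two-compartment population PK model with first-order absorption and elimination, fitted by nonlinear mixed-effects modelling. Data were LC-MS plasma concentrations from healthy subjects and RA patients given 1–48 mg immediate-release oral doses. Simulations ran 200 replicates using demographics of RA patients from two phase IIb trials.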

[3] = cited from earlier work
plasma protein = conditions: cited from earlier work
cytochrome P450 (CYP) 3A = conditions: in vitro; cited from earlier work
CYP2D6 = conditions: in vitro; cited from earlier work
[4] = immediate-release formulation, compared with fasting conditions; cited from earlier work
[5] = strong CYP3A inhibitor ketoconazole; cited from earlier work
rheumatoid arthritis = conditions: phase IIb studies, 12 weeks; cited from earlier work
[6] = cited from earlier work; remark: listed apart in the source
[7] = Population analysis, point estimate (%RSE), final model
[8] = matched on sex and creatinine clearance
[9] = steady state, matching on other covariates

- ALAG1 ([1]; Bootstrap analysis, mean): 0.48 h
- Additive residual error SD ([1]; Bootstrap analysis, mean): 0.17 ng/mL
- Exponent for the effect of body weight on Vc/F (θ5) ([1]; Bootstrap analysis, mean): 0.50
- Ka ([1]; Bootstrap analysis, mean): 20.1 h⁻¹
- Proportional residual error SD ([1]; Bootstrap analysis, mean): 31%
- Q/F ([1]; Bootstrap analysis, mean): 3.24 L/h
- Ratio of CL/F in RA patients compared with healthy subjects (θ1) ([1]; Bootstrap analysis, mean): 0.76
- Ratio of CL/F in females compared with males (θ2) ([1]; Bootstrap analysis, mean): 0.86
- Ratio of Vc/F in females compared with males (θ4) ([1]; Bootstrap analysis, mean): 0.75
- Vc/F ([1]; Bootstrap analysis, mean): 145 L
- Vp/F ([1]; Bootstrap analysis, mean): 65.4 L
- ωIOV2 on ALAG1 (phase II study visits only) ([1]; Bootstrap analysis, mean): 0.079
- CL/F ([1]; Bootstrap analysis, mean (188 successful runs out of 200)): 39.8 L/h
- ALAG1 ([1]; Bootstrap analysis, median): 0.48 h
- Additive residual error SD ([1]; Bootstrap analysis, median): 0.17 ng/mL
- Exponent for the effect of body weight on Vc/F (θ5) ([1]; Bootstrap analysis, median): 0.50
- Ka ([1]; Bootstrap analysis, median): 12.2 h⁻¹
- Proportional residual error SD ([1]; Bootstrap analysis, median): 31%
- Q/F ([1]; Bootstrap analysis, median): 3.23 L/h
- Ratio of CL/F in RA patients compared with healthy subjects (θ1) ([1]; Bootstrap analysis, median): 0.76
- Ratio of CL/F in females compared with males (θ2) ([1]; Bootstrap analysis, median): 0.86
- Ratio of Vc/F in females compared with males (θ4) ([1]; Bootstrap analysis, median): 0.75
- Vc/F ([1]; Bootstrap analysis, median): 145 L
- Vp/F ([1]; Bootstrap analysis, median): 64.6 L
- ωIOV2 on ALAG1 (phase II study visits only) ([1]; Bootstrap analysis, median): 0.079
- CL/F ([1]; Bootstrap analysis, median (188 successful runs out of 200)): 39.8 L/h
- ALAG1 [1, 7]: 0.48 (0.017) h
- Additive residual error SD [1, 7]: 0.18 (13) ng/mL
- Proportional residual error SD [1, 7]: 31 (13) %
- Q/F [1, 7]: 3.23 (2.5) L/h
- Ratio of CL/F in RA patients compared with healthy subjects (θ1) [1, 7]: 0.76 (2.9)
- Ratio of CL/F in females compared with males (θ2) [1, 7]: 0.86 (2.8)
- Ratio of Vc/F in females compared with males (θ4) [1, 7]: 0.75 (1.6)
- Vp/F [1, 7]: 64.3 (1.1) L
- ωIOV2 on ALAG1 (phase II study visits only) [1, 7]: 0.08 (1.5)
- Exponent for the effect of body weight on Vc/F (θ5) ([1]; Population analysis, point estimate (%RSE), final model, (BW/74 kg)^θ5): 0.50 (15.8)
- Vc/F ([1]; Population analysis, point estimate (%RSE), final model, reference male, 74 kg): 146 (2.2) L
- Ka ([1]; Population analysis, point estimate, final model): 12.3 h⁻¹
- lower CL/F in females compared with males ([1]; in vivo): 14%
- absorption lag time (ALAG1), estimate (95% CI) ([1]; typical healthy male): 0.48 (0.47–0.49) h
- mean absorption time (calculated as 1/Ka), estimate (95% CI) ([1]; typical healthy male): 0.08 (0.04–0.12) h
- higher Cmax in females compared with males ([2]; steady state): 26%
- higher upadacitinib AUC in females relative to males [2, 9]: 16%
- higher upadacitinib AUC in subjects with RA relative to healthy volunteers [2, 9]: 32%
Structure (SMILES): CC[C@@H]1CN(C(=O)NCC(F)(F)F)C[C@@H]1c1cnc2cnc3[nH]ccc3n12 [upadacitinib, Upadacitinib]
- linearity of pharmacokinetics with respect to dose ([1]; 1-48 mg immediate-release doses): dose-proportional; also recorded: did not deviate significantly from linearity; also recorded: did not significantly deviate from linearity
- correlation of clearance with body weight ([1]; in vivo): not correlated
- effect of CYP2D6 phenotype on upadacitinib clearance ([1]; phenotype determined from pharmacogenetic analysis): not correlated; also recorded: not a statistically significant covariate
- oral clearance (CL/F), population estimate (95% bootstrap CI) ([1]; typical healthy male, body weight 74 kg, creatinine clearance […]): 39.7 (37.8–41.5) L/h
- AUC, body weight < 60 kg or > 100 kg compared with 60-100 kg [2, 8]: same
- higher Cmax, body weight < 60 kg compared with 60-100 kg [2, 8]: approximately 10%
- lower Cmax, body weight > 100 kg compared with 60-100 kg [2, 8]: approximately 10%
- upadacitinib dose eliminated unchanged in urine [3]: Approximately 20%
- accumulation in plasma ([3]; multiple twice-daily dosing): no accumulation
- dose proportionality of exposures ([3]; over the evaluated dose range): approximately dose proportional
- functional half-life ([3]; phase I studies, immediate-release capsules): approximately 4 h
- tolerability ([3]; single doses up to 48 mg and multiple twice-daily doses up to 24 mg, immediate-release capsules): well-tolerated
- plasma protein binding (plasma protein): < 50%
- substrate status for CYP3A (cytochrome P450 (CYP) 3A): non-sensitive substrate
- contribution of CYP2D6 to metabolism (CYP2D6): potentially minor metabolic contribution; also recorded: minor contributor
- decrease of Cmax by food [4]: approximately 20%
- delay of time to Cmax (Tmax) by food [4]: approximately 2 h
- increase of upadacitinib exposures by ketoconazole [5]: approximately 75%
- safety profile (rheumatoid arthritis): acceptable safety profile

Structure (SMILES): C[C@@H]1CCN(C(=O)CC#N)C[C@@H]1N(C)c1ncnc2[nH]ccc12 [tofacitinib]
- oral clearance in subjects with RA compared with healthy subjects [6]: lower

Structure (SMILES): O=C(Nc1nc2cccc(-c3ccc(CN4CCS(=O)(=O)CC4)cc3)n2n1)C1CC1 [filgotinib]
- oral clearance in subjects with RA compared with healthy subjects [6]: lower
